Laboratory results published in paper PMC4832308 (Cancer, 2015).

System: patients with advanced solid tumors or multiple myeloma
Experiment: phase 1 dose escalation: safety, tolerability, DLT, MTD
Assay type: in vivo, human
Summary of the method: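 Modified accelerated titration from 7.5 mg, oral daily in 28-day cycles. Single-patient cohorts used 100% increments until the first drug-related grade ≥2 toxicity, then 6-patient cohorts used ~50% steps. A dose with ≥2 DLTs was nontolerated. MTD was the last lower dose with 0–1 of 6 DLTs in cycle 1. Adverse events were graded by NCI CTCAE version 4.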

CO[C@H]1CC[C@H](N2C(=O)CNc3ncc(-c4ccc(C(C)(C)O)nc4)nc32)CC1 [CC‐223]
8: Dose interruptions (30 mg)
0: Dose reductions (15 mg) | Dose reductions (30 mg)
1 (11) n (%): Dry mouth (treatment‐related AE) (30 mg, Any Grade) | Dyspnea (treatment‐related AE) (30 mg, Any Grade) | Pruritus (treatment‐related AE) (30 mg, Any Grade) | Rash (treatment‐related AE) (30 mg, Any Grade) | Rash pruritic (treatment‐related AE) (30 mg, Any Grade) | Thrombocytopenia (treatment‐related AE) (30 mg, Any Grade) | Asthenia (treatment‐related AE) (45 mg, Any Grade)
1 (100) n (%): Dysgeusia (treatment‐related AE) (7.5 mg, Any Grade) | Fatigue (treatment‐related AE) (7.5 mg, Any Grade) | Nausea (treatment‐related AE) (7.5 mg, Any Grade)
2 (22) n (%): Asthenia (treatment‐related AE) (30 mg, Any Grade) | Mucositis (treatment‐related AE) (30 mg, Any Grade) | Vomiting (treatment‐related AE) (30 mg, Any Grade) | Hyperglycemia (treatment‐related AE) (30 mg, Grade ≥3) | Arthralgia (treatment‐related AE) (45 mg, Any Grade) | Dry mouth (treatment‐related AE) (45 mg, Any Grade) | Dysgeusia (treatment‐related AE) (45 mg, Any Grade)
2: Dose interruptions (15 mg)
0 n (%): Arthralgia (treatment‐related AE) (7.5 mg, Any Grade) | Asthenia (treatment‐related AE) (7.5 mg, Any Grade) | Decreased appetite (treatment‐related AE) (7.5 mg, Any Grade) | Diarrhea (treatment‐related AE) (7.5 mg, Any Grade) | Dry mouth (treatment‐related AE) (7.5 mg, Any Grade) | Dyspnea (treatment‐related AE) (7.5 mg, Any Grade) | Hyperglycemia (treatment‐related AE) (7.5 mg, Any Grade) | Increased glycosylated hemoglobin (treatment‐related AE) (7.5 mg, Any Grade) | Mucositis (treatment‐related AE) (7.5 mg, Any Grade) | Pruritus (treatment‐related AE) (7.5 mg, Any Grade) | Rash (treatment‐related AE) (7.5 mg, Any Grade) | Rash pruritic (treatment‐related AE) (7.5 mg, Any Grade) | Thrombocytopenia (treatment‐related AE) (7.5 mg, Any Grade) | Vomiting (treatment‐related AE) (7.5 mg, Any Grade) | Arthralgia (treatment‐related AE) (7.5 mg, Grade ≥3) | Asthenia (treatment‐related AE) (7.5 mg, Grade ≥3) | Decreased appetite (treatment‐related AE) (7.5 mg, Grade ≥3) | Diarrhea (treatment‐related AE) (7.5 mg, Grade ≥3) | Dry mouth (treatment‐related AE) (7.5 mg, Grade ≥3) | Dysgeusia (treatment‐related AE) (7.5 mg, Grade ≥3) | Dyspnea (treatment‐related AE) (7.5 mg, Grade ≥3) | Fatigue (treatment‐related AE) (7.5 mg, Grade ≥3) | Hyperglycemia (treatment‐related AE) (7.5 mg, Grade ≥3) | Increased glycosylated hemoglobin (treatment‐related AE) (7.5 mg, Grade ≥3) | Mucositis (treatment‐related AE) (7.5 mg, Grade ≥3) | Nausea (treatment‐related AE) (7.5 mg, Grade ≥3) | Pruritus (treatment‐related AE) (7.5 mg, Grade ≥3) | Rash (treatment‐related AE) (7.5 mg, Grade ≥3) | Rash pruritic (treatment‐related AE) (7.5 mg, Grade ≥3) | Thrombocytopenia (treatment‐related AE) (7.5 mg, Grade ≥3) | Vomiting (treatment‐related AE) (7.5 mg, Grade ≥3) | Arthralgia (treatment‐related AE) (15 mg, Any Grade) | Decreased appetite (treatment‐related AE) (15 mg, Any Grade) | Dry mouth (treatment‐related AE) (15 mg, Any Grade) | Dyspnea (treatment‐related AE) (15 mg, Any Grade) | Hyperglycemia (treatment‐related AE) (15 mg, Any Grade) | Increased glycosylated hemoglobin (treatment‐related AE) (15 mg, Any Grade) | Nausea (treatment‐related AE) (15 mg, Any Grade) | Rash pruritic (treatment‐related AE) (15 mg, Any Grade) | Thrombocytopenia (treatment‐related AE) (15 mg, Any Grade) | Vomiting (treatment‐related AE) (15 mg, Any Grade) | Arthralgia (treatment‐related AE) (15 mg, Grade ≥3) | Asthenia (treatment‐related AE) (15 mg, Grade ≥3) | Decreased appetite (treatment‐related AE) (15 mg, Grade ≥3) | Diarrhea (treatment‐related AE) (15 mg, Grade ≥3) | Dry mouth (treatment‐related AE) (15 mg, Grade ≥3) | Dysgeusia (treatment‐related AE) (15 mg, Grade ≥3) | Dyspnea (treatment‐related AE) (15 mg, Grade ≥3) | Fatigue (treatment‐related AE) (15 mg, Grade ≥3) | Hyperglycemia (treatment‐related AE) (15 mg, Grade ≥3) | Increased glycosylated hemoglobin (treatment‐related AE) (15 mg, Grade ≥3) | Mucositis (treatment‐related AE) (15 mg, Grade ≥3) | Nausea (treatment‐related AE) (15 mg, Grade ≥3) | Pruritus (treatment‐related AE) (15 mg, Grade ≥3) | Rash (treatment‐related AE) (15 mg, Grade ≥3) | Rash pruritic (treatment‐related AE) (15 mg, Grade ≥3) | Thrombocytopenia (treatment‐related AE) (15 mg, Grade ≥3) | Vomiting (treatment‐related AE) (15 mg, Grade ≥3) | Arthralgia (treatment‐related AE) (30 mg, Any Grade) | Dysgeusia (treatment‐related AE) (30 mg, Any Grade) | Increased glycosylated hemoglobin (treatment‐related AE) (30 mg, Any Grade) | Arthralgia (treatment‐related AE) (30 mg, Grade ≥3) | Asthenia (treatment‐related AE) (30 mg, Grade ≥3) | Decreased appetite (treatment‐related AE) (30 mg, Grade ≥3) | Diarrhea (treatment‐related AE) (30 mg, Grade ≥3) | Dry mouth (treatment‐related AE) (30 mg, Grade ≥3) | Dysgeusia (treatment‐related AE) (30 mg, Grade ≥3) | Dyspnea (treatment‐related AE) (30 mg, Grade ≥3) | Fatigue (treatment‐related AE) (30 mg, Grade ≥3) | Increased glycosylated hemoglobin (treatment‐related AE) (30 mg, Grade ≥3) | Mucositis (treatment‐related AE) (30 mg, Grade ≥3) | Nausea (treatment‐related AE) (30 mg, Grade ≥3) | Pruritus (treatment‐related AE) (30 mg, Grade ≥3) | Rash (treatment‐related AE) (30 mg, Grade ≥3) | Rash pruritic (treatment‐related AE) (30 mg, Grade ≥3) | Thrombocytopenia (treatment‐related AE) (30 mg, Grade ≥3) | Vomiting (treatment‐related AE) (30 mg, Grade ≥3)
5: Dose interruptions (45 mg)
3 (33) n (%): Diarrhea (treatment‐related AE) (30 mg, Any Grade) | Decreased appetite (treatment‐related AE) (45 mg, Any Grade)
1 (50) n (%): Asthenia (treatment‐related AE) (15 mg, Any Grade) | Diarrhea (treatment‐related AE) (15 mg, Any Grade) | Dysgeusia (treatment‐related AE) (15 mg, Any Grade) | Fatigue (treatment‐related AE) (15 mg, Any Grade) | Mucositis (treatment‐related AE) (15 mg, Any Grade) | Pruritus (treatment‐related AE) (15 mg, Any Grade) | Rash (treatment‐related AE) (15 mg, Any Grade)
4 (44) n (%): Decreased appetite (treatment‐related AE) (30 mg, Any Grade) | Fatigue (treatment‐related AE) (30 mg, Any Grade) | Hyperglycemia (treatment‐related AE) (30 mg, Any Grade) | Nausea (treatment‐related AE) (30 mg, Any Grade) | Diarrhea (treatment‐related AE) (45 mg, Any Grade)
1: Dose reductions (45 mg)
